Active and inactive are the calls of the source.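 How the source made its calls, unless noted: active means viability at or below 30% in both replicate assays; inconclusive means viability at or below 30% in just one of the two assays; inactive means the rest.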
Legend:
[1] = reduced viability of SK-BR-3 breast cancer cells – cell-based, 24 h, human, pilot screen (AID 572;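 active means viability at or below 10% of carrier control in both of two separate runs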;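 further: compound exposure lasted between 18 and 24 h rather than exactly 24 h; 100% = carrier-treated control wells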); settings: SK-BR-3 viability, CellTiter-Glo luminescence, at 10 µM, stronger effect = lower value
[2] = HUVEC growth inhibition – cell-based, human, primary screen (AID 575); settings: HUVEC proliferation, CellTiter-Glo luminescence, 72 h; at 10 µM; stronger effect = lower value;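 further: 100% = median of untreated cell wells with 0.1% DMSO on each plate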
Method in brief: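 System: primary human umbilical vein endothelial cells; Quantity: 1250 endothelial cells in each well; Buffer or medium: supplemented EBM, 2% fetal bovine serum; Doses: one dose, 10 µM final, 0.1% DMSO; Incubation: 72 h compound incubation; Technique: ATP-based CellTiter-Glo luminescent read; Evaluation: percent of median DMSO-control luminescence; Controls: vehicle and MePR control wells.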

[3] = H69AR cell proliferation blockers – human, duplicate replicates, primary screen (AID 580;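 active means viability at or under a set limit in both replicates, limit being median viability minus 3 SD, cut at about 48% in these data, passing the limit was not always enough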;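 further: 100% = mean luminescence of untreated wells and 0% = no signal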); settings: H69AR lung tumor cells viability, ATP luminescence, 72 h; at 10 µM; stronger effect = lower value
[4] = MRP1 drug-resistance reversers in H69AR cells – cell-based, doxorubicin co-treatment, pilot screen (AID 601;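 active means viability loss from added drug above about 55%, and viability with drug at most 40%, in both replicates, limit read from the data, passing the limit was not always enough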); settings: CellTiter-Glo, 72 h, at 10 µM; for differential viability (reversal): stronger effect = higher value
[5] = yeast transport mutant growth inhibition pilot in 384-well plates, post-Golgi transport modulator project (AID 636; in the data active means inhibition above about 31%); settings: absorbance 615 nm, about 18 h, stronger effect = higher value
[6] = growth suppression of yeast trafficking mutant, preliminary HTS, modulators of trafficking downstream of Golgi apparatus project, 1536-format plate, OD 615 nm (AID 637; in the data active means inhibition above about 30%); settings: yeast transport mutant growth, absorbance 615 nm, 18 h; stronger effect = higher value
[7] = H69AR cells + 2 uM doxorubicin, measured here: viability with 2 uM doxorubicin, stronger effect = lower value
[8] = H69AR cells, compound alone cytotoxicity

Structure (SMILES) | viability [1] | viability [2] | viability [3] | differential viability (reversal) ([4]; H69AR cells + 2 uM doxorubicin) | viability [4, 7] [%] | viability [4, 8] [%] | inhibition [5] | inhibition [6]
CC(=O)Nc1ccc(Cc2ccncc2)cc1 | 105% (inactive) | 90.2% (inactive) | 96.1% (inactive) | 8.84% (inactive) | 87.3 | 96.1 | -4.8% (inactive) | -4.36% (inactive)
CCCCCc1nnc(NC(=O)Cc2cccs2)s1 | 74% (inactive) | 110% (inactive) | 102% (inactive) | 10.7% (inactive) | 90.8 | 102 | -6.71% (inactive) | 3.64% (inactive)
Fc1cccc(Cl)c1Cn1nnc2c(NCc3ccccn3)ncnc21 | 76% (inactive) | 92.9% (inactive) | 105% (inactive) | 14.2% (inactive) | 91.1 | 105 | -4.66% (inactive) | -4.84% (inactive)
CCc1nnc(NC(=O)C2Cc3ccccc3CN2S(=O)(=O)c2cccs2)s1 (centres undefined) | 109% (inactive) | 89% (inactive) | 68.1% (inactive) | -16.4% (inactive) | 84.5 | 68.1 | -2.34% (inactive) | -3.28% (inactive)
S=C(c1ccc(N2CCOCC2)cc1)N1CCCCC1 | 103% (inactive) | 105% (inactive) | 93.5% (inactive) | 4.23% (inactive) | 89.2 | 93.5 | -5.48% (inactive) | -8.87% (inactive)
CC1=C(C(=O)N2CCOCC2)C(c2ccccc2F)C2=C(CCCC2=O)N1 (centres undefined) | 110% (inactive) | 104% (inactive) | 98.8% (inactive) | -2.68% (inactive) | 101 | 98.8 | -2.88% (inactive) | 0.91% (inactive)
c1ccc(-c2ccc(C(c3ccccc3)n3ccnc3)cc2)cc1 (centres undefined) | 140% (inactive) | 74.3% (inactive) | 63.3% (inactive) | -2.76% (inactive) | 66 | 63.3 | 100% (active) | 100% (active)
CCOC(=O)N1CCC(N(C(=O)Nc2cccc(OC)c2)C(C)CC)CC1 (centres undefined) | 129% (inactive) | 120% (inactive) | 96.9% (inactive) | 1.43% (inactive) | 95.5 | 96.9 | -2.21% (inactive) | 3.11% (inactive)
COc1ccc(-c2noc(COc3ccc(C)c(C)c3)n2)cc1OC | 110% (inactive) | 108% (inactive) | 94.1% (inactive) | -2.45% (inactive) | 96.6 | 94.1 | -7.3% (inactive) | -1.64% (inactive)
Cc1nc2ccccn2c(=O)c1CCN1CCC(C(=O)c2ccc(F)cc2)CC1 | 75% (inactive) | 83.6% (inactive) | 86.3% (inactive) | -15.1% (inactive) | 101 | 86.3 | 1.69% (inactive) | 17.2% (inactive)
CCCCNC(=O)CSc1nc2ccc(N3CCOCC3)cc2c(=O)n1CCc1ccccc1 | 95.5% (inactive) | 70.1% (inactive) | 69.3% (inactive) | 18.1% (inactive) | 51.3 | 69.3 | -7.16% (inactive) | 4.13% (inactive)
CC(=O)c1ccc(N2CCN(C(=O)c3cc(C)on3)CC2)cc1 | 100% (inactive) | 97.7% (inactive) | 111% (inactive) | 12.4% (inactive) | 98.9 | 111 | -6.99% (inactive) | -3.82% (inactive)
COCCCN(Cc1ccccn1)S(=O)(=O)Cc1ccccc1 | 130% (inactive) | 83.5% (inactive) | 105% (inactive) | 17.9% (inactive) | 86.7 | 105 | -4.11% (inactive) | -9.68% (inactive)
CSc1c(C#N)c(N)c(C#N)c2c1COC(C)(C)C2 | 94% (inactive) | 90.1% (inactive) | 88% (inactive) | -1.11% (inactive) | 89.1 | 88 | -11.1% (inactive) | 2.1% (inactive)
CN1[C@@H](CC(=O)c2ccccc2)CCC[C@H]1C[C@H](O)c1ccccc1 | 63% (inactive) | 81.4% (inactive) | 84.1% (inactive) | -4.62% (inactive) | 88.7 | 84.1 | 1.95% (inactive) | 0.67% (inactive)
C=CCN1C(=O)CS/C1=C(\C#N)S(=O)(=O)c1ccc(C)cc1 | 114% (inactive) | 96.2% (inactive) | 85.5% (inactive) | -2.67% (inactive) | 88.2 | 85.5 | -5.62% (inactive) | -1.45% (inactive)
COc1ccc(CN(C(=O)CN2C(=O)COc3ccccc32)C2CCCC2)c(OC)c1 | 110% (inactive) | 87.4% (inactive) | 92.5% (inactive) | 4.62% (inactive) | 87.9 | 92.5 | -4.52% (inactive) | -0.18% (inactive)
CN(C(=O)c1ccccn1)c1nnc(-c2cccnc2)s1 | 97% (inactive) | 90.6% (inactive) | 111% (inactive) | 17.8% (inactive) | 93.5 | 111 | -5.07% (inactive) | -2.26% (inactive)
